From ChEMBL document CHEMBL1132206, “Design, synthesis, and in vitro activity of catamphiphilic reverters of multidrug resistance: discovery of a selective, highly efficacious chemosensitizer with potency in the nanomolar range” (J Med Chem, 1999)
pEC50, pIC50: −log10 of the molar value. Active and inactive are the calls of the source. The calls are words filed in the database; no cut-off is given here.

Legend:
Cavia porcellus [1] = species on record: Cavia porcellus; assay: Potency expressed as EC50 for the negative inotropic activity; 'i' means Inactive; format: functional
K562 [2] = assay: Potency that causes a half maximal increase in nuclear concentration of pirarubicin.; format: functional, Homo sapiens
Cavia porcellus [3] = species on record: Cavia porcellus; assay: Decrease in atrial rate of the right atrium of guinea pig expressed as the negative chronotropy.; design: concentration or dose not given beside the values
Cavia porcellus [4] = species on record: Cavia porcellus; assay: Potency expressed as EC30 for the negative chronotropic activity; format: functional
Cavia porcellus [5] = species on record: Cavia porcellus; assay: Potency expressed as IC50 for the vasorelaxant activity; format: functional
K562 [6] = assay: Percentage of the dead cells of K-562 cells was determined for the compound; format: ADME, cell-based; conditions: human
Procedure, shortened: (§1)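 Doxorubicin-resistant K 562 cells were exposed to compound at 1 µM, and viability was scored by trypan blue exclusion. Dead cells above 20% counted as toxic.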

Cavia porcellus [7] = species on record: Cavia porcellus; assay: Decrease in developed tension of the left atrium of guinea pig expressed as the negative inotropy.; format: functional, Cardiac atrium; design: concentration or dose not given beside the values
Procedure, shortened: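 Isolated guinea pig left atrium, electrically driven at 1 Hz. Read-out is the fall in developed tension at 5 × 10^-5 M, given as percent change from control (n = 5-6).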

Cavia porcellus [8] = species on record: Cavia porcellus; assay: Percent inhibition of calcium-induced contraction on K+ depolarized guinea pig aortic strip.; format: functional, Aorta; design: concentration or dose not given beside the values
K562 [9] = assay: The efficacy in reverting MDR was evaluated on human erythroleukemia K-562 cell line; format: functional
Procedure, shortened: (§2)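 Doxorubicin-resistant and sensitive K 562 cells in exponential growth were used in pH 7.25 HEPES buffer at 37 °C in quartz cuvettes. Pirarubicin uptake was followed as the fall in fluorescence at 590 nm (ex 480 nm). Steady-state nuclear pirarubicin was measured across a range of inhibitor concentrations. α = (CnRi − CnRo)/(CnS − CnRo); αmax is the maximal α, and [i]0.5 is the concentration giving α = 0.5 (mean ± SEM).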

Cavia porcellus [10] = species on record: Cavia porcellus; assay: Potency expressed as IC50 for the vasorelaxant activity.; format: functional
K562 [11] = assay: Potency that causes half maximal increase in nuclear concentration of pirarubicin; 'i' means Inactive; format: functional, cell-based; conditions: Homo sapiens; procedure, shortened: as §2
Cavia porcellus [12] = species on record: Cavia porcellus; assay: Potency expressed as EC50 for the negative inotropic activity.; format: functional
Cavia porcellus [13] = species on record: Cavia porcellus; assay: Potency expressed as EC30 for the negative chronotropic activity.; format: functional
K562 [14] = assay: percentage of the dead cells of K-562 cells was determined for the concentration of 1 uM of the compound.; format: ADME, cell-based; conditions: human, k562, 1 µM; procedure, shortened: as §1
K562 [15] = assay: The efficacy in reverting MDR was evaluated on erythroleukemia K-562 cell line.; format: functional, Homo sapiens; procedure, shortened: as §2
Cavia porcellus [16] = species on record: Cavia porcellus; assay: Potency expressed as IC50 for the vasorelaxant activity; 'i' means inactive.; format: functional
Cavia porcellus [17] = species on record: Cavia porcellus; assay: Potency expressed as EC30 for the negative chronotropic activity; 'i' means Inactive; format: functional
Cavia porcellus [18] = species on record: Cavia porcellus; assay: Decrease in developed tension of the right atrium of guinea pig expressed as the negative chronotropy.; format: functional, Cardiac atrium; design: scale not given: the % may be the effect or the level left
Procedure, shortened: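 Spontaneously beating isolated guinea pig right atrium. Read-out is the fall in atrial rate at 5 × 10^-5 M (10^-5 M for some compounds), given as percent change from control (n = 7-8).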

Row | SMILES | EC50 (Cavia porcellus [1]) | pIC50 (Cavia porcellus [5]) | Dead cells (K562 [6]) [%] | pIC50 (Cavia porcellus [10]) | pEC50 (Cavia porcellus [12]) | Dead cells (K562 [14]) [%] | IC50 (Cavia porcellus [16]) | Potency (K562 [2]) [nM] | Activity (Cavia porcellus [3]) [%] | EC30 (Cavia porcellus [4]) [nM] | Activity (Cavia porcellus [7]) [%] | Activity (Cavia porcellus [8]) [%] | Alpha max (K562 [9]) | Potency (K562 [11]) | EC30 (Cavia porcellus [13]) [nM] | Alpha max (K562 [15]) | EC30 (Cavia porcellus [17]) | Activity (Cavia porcellus [18]) [%]
1 | COc1ccc(C(C#N)(CCCNC23CC4CC(CC(C4)C2)C3)C(C)C)cc1OC.Cl (stereo not given) | Not Active | 5.15 | 0 | – | – | – | – | 2000 | 80 | 1700 | 45 | 81 | 0.7 | – | – | – | – | –
2 | COc1ccc(C(C#N)(CCCN(C)C23CC4CC(CC(C4)C2)C3)C(C)C)cc1OC.Cl (stereo not given) | – | – | – | 5.42 | 5.40 | – | – | – | 81 | – | 80 | 65 | – | inactive | 910 | – | – | –
3 | Cl.N#CC(CCCNC12CC3CC(CC(C3)C1)C2)(c1ccccc1)c1ccccc1 | – | – | 0 | 5.46 | 5.99 | – | – | 500 | 69 | – | 80 | 55 | 0.8 | – | 1260 | – | – | –
4 | C=CCNc1nc(NCC=C)nc(N2CCC(NCCCC(C#N)(c3ccc(OC)c(OC)c3)C(C)C)CC2)n1.Cl (stereo not given) | Not Active | – | 0 | 5.46 | – | – | – | 1600 | 87 | – | 39 | 62 | 0.9 | – | 1750 | – | – | –
5 | Cl.N#CC(CCCNCc1c2ccccc2cc2ccccc12)(c1ccccc1)c1ccccc1 | Not Active | – | – | – | – | 20 | Inactive | 500 | 67 | – | 48 | 6 | – | – | 660 | 0.7 | – | –

Continued, in another order:

Row | EC50 (Cavia porcellus [1]) | pIC50 (Cavia porcellus [5]) | Dead cells (K562 [6]) [%] | pIC50 (Cavia porcellus [10]) | pEC50 (Cavia porcellus [12]) | Dead cells (K562 [14]) [%] | IC50 (Cavia porcellus [16]) | SMILES | Potency (K562 [2]) [nM] | Activity (Cavia porcellus [3]) [%] | EC30 (Cavia porcellus [4]) [nM] | Activity (Cavia porcellus [7]) [%] | Activity (Cavia porcellus [8]) [%] | Alpha max (K562 [9]) | Potency (K562 [11]) | EC30 (Cavia porcellus [13]) [nM] | Alpha max (K562 [15]) | EC30 (Cavia porcellus [17]) | Activity (Cavia porcellus [18]) [%]
6 | – | – | 0 | 5.47 | 5.94 | – | – | COc1ccc(C(C#N)(CC#CCN(C)CC23CC4CC(CC(C4)C2)C3)C(C)C)cc1OC.Cl (stereo not given) | 1300 | 92 | – | 77 | 65 | 0.8 | – | 240 | – | – | –
7 | – | – | 20 | 5.39 | 5.97 | – | – | COc1ccc(C(C#N)(CC#CCNCC(c2ccccc2)c2ccccc2)C(C)C)cc1OC.Cl (stereo not given) | 100 | 67 | – | 61 | 54 | 0.7 | – | 830 | – | – | –
8 | – | – | 3 | – | 6.19 | – | Inactive | COc1ccc(C(C#N)(CCCN(C)Cc2c3ccccc3cc3ccccc23)C(C)C)cc1OC.Cl (stereo not given) | 2500 | – | – | 85 | 9 | 0.5 | – | – | – | inactive | 19
